Measured values from ChEMBL document CHEMBL4513216, “Probing the Open Global Health Chemical Diversity Library for Multistage-Active Starting Points for Next-Generation Antimalarials” (ACS Infect Dis, 2020).

Test: Toxicity liver stage against HepG2, at 10uM
Type: cell-based
Design: test concentration 10 uM, cell line HepG2-A16-CD81EGFP
Details: human, HepG2-A16-CD81EGFP cells; read-out: INHIBITION
In short: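 Uninfected HepG2-A16-CD81EGFP cells, 3 × 10^3 per well, 1536-well, plated on prespotted compound at 10 μM final, parasite-free screening media added to match infected plates; puromycin 10 μM positive, DMSO 0.5% negative; run in parallel with 48 h PbLuc assay at 37 °C, 5% CO2; viability by CellTiter-Glo luminescence, normalized to controls.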

Row | Structure (SMILES) | cytotoxicity at 10 µM
1 | Cc1cc2ncn(C(=O)N3CCCC3)c2cc1C | -6.01%
2 | COc1ccc(-c2n[nH]cc2CN2CCSCC2)c(OC)c1 | 6.4%
3 | CC(C)(C)CNC[C@H]1Cn2ccnc2CO1 | -6.17%
4 | O=C1CO[C@H]2CN(C3CCOCC3)C[C@H]2N1Cc1ccncc1 | 5.89%
5 | COc1ccc(CN2CC[C@H](c3nc4cccc(C(N)=O)c4[nH]3)C2)cc1 | 12.1%
6 | CN1Cc2cc(F)ccc2N(CC(C)(C)O)CCC1=O | -2.02%
7 | CC(C)(C)CC(=O)N1[C@@H](c2ccco2)[C@@H](CO)C[C@]12CCCCNC2=O | 0.122%
8 | CCNC(=O)N1CC2=CC(C)(C)COc3ccc(OC)c(c32)C1 | 8.47%
9 | CC(C)CCc1n[nH]c(C(=O)O)c1I | -1.93%
10 | COCC(C)NC(=O)c1cn(C(C)C)cc2c(=O)[nH]nc1-2 (stereo unspecified) | -12.6%
11 | O=C(Nc1nc2c(s1)CN(C(=O)NCc1cccs1)CC2)C1CC1 | -0.707%
12 | O=C(c1nnn(-c2ccccc2Cl)c1-c1ccccn1)N1CCSCC1 | 4.92%
13 | CC(C)CC(=O)N1CCN(c2cc(N(C)C)cnn2)CC1 | 4.17%
14 | CC(C)C(=O)N1CCC2(CC1)[C@@H]1CN(C(=O)N(C)C)C[C@@H]1C(=O)N2C | 1.76%
15 | O=C(C1CCCCC1)N1C[C@@H]2CCNC[C@@H]21 | 3.47%
16 | COc1ccc(C[C@H]2CN(C(=O)c3cscn3)CC[C@@H]2OC)cc1 | 7.71%
17 | O=C(C1CCOC1)N1CCC2(CCNCC2)C1 (stereo unspecified) | 7.62%
18 | O=C(c1ccco1)N1CCOCC2(C1)CN(c1ccccn1)C(=O)CO2 (stereo unspecified) | 3.16%
19 | CC(=O)NCCOc1c(Cl)cccc1Cl | -8.87%
20 | O=C(O)c1ccccc1-n1cc(CN2CCC(c3cc[nH]n3)C2)cn1 (stereo unspecified) | 1.1%
21 | CNc1cc(C2CCCN2C(=O)CCc2ccccc2F)ccn1 (stereo unspecified) | -2.01%
22 | Cc1ccccc1CN1CCCC1c1cncc(Nc2nncs2)n1 (stereo unspecified) | 1.66%
23 | O=C(NC1(C(=O)O)CCCC1)C1Cc2cc(F)ccc2O1 (stereo unspecified) | -0.183%

Row | Structure (SMILES) | cytotoxicity at 10 µM
24 | O=C1CCCN1CCN1CCC(c2ccn[nH]2)CC1 | 11.3%
25 | Cc1nc2n(n1)CC(NCc1nnc(C(C)(C)C)o1)CC2 (stereo unspecified) | -5.23%
26 | CCc1nc(C(=O)N2CCOCC2CC(=O)c2ccccc2)c[nH]1 (stereo unspecified) | -0.613%
27 | CC(=O)NCCCSC1CCCN(c2ccccc2Cl)C1=O (stereo unspecified) | -0.5%
28 | CCOc1cc(CNCC2CN(C3CC3)CCO2)ccc1OC (stereo unspecified) | -5.95%
29 | COCc1nccc(C2CCCN(Cc3ccc(C#N)cc3F)C2)n1 (stereo unspecified) | 27.3%
30 | O=C(NC1CCCN(c2ccc(OC(F)F)cc2)C1)c1c[nH]nn1 (stereo unspecified) | 24.8%
31 | COCCN(Cc1ccco1)Cc1nc(-c2ccsc2)no1 | 1.02%
32 | CS(=O)(=O)CCCNC1(c2cccc(Cl)c2)CCCC1 | 0.245%
33 | COC(=O)CCN1CCCC1c1ccccc1Cl (stereo unspecified) | 19.6%
34 | CCOc1cccc(NS(=O)(=O)c2cc(C)c(C(=O)O)s2)c1 | -5.28%
35 | Cc1ccsc1CN(C)C(=O)Cn1nc(-c2ccc(F)cc2)oc1=O | 1.31%
36 | Cc1ccc(OCCC(=O)NC2CCc3nccn3C2)cc1 (stereo unspecified) | -8.15%
37 | COCC1c2nnn(C)c2CCN1C(=O)COc1ccccc1C (stereo unspecified) | -100%
38 | O=C(NCC1CC1)C1=NOC2(CCN(S(=O)(=O)Cc3ccccc3)C2)C1 (stereo unspecified) | -2.1%
39 | O=C(c1ccc[nH]1)N1CCC2(CC1)CC(Oc1cccnc1)CO2 (stereo unspecified) | -7.69%
40 | Cn1cc(CN2CC[C@H](O)[C@@H]2Cc2ccncc2)cn1 | 3.6%
41 | CC(=O)N1CCC2(CCCN(C(=O)c3ccccc3)C2)C1 (stereo unspecified) | 9.52%
42 | Cc1c(C(C)NC2CCOCC2)cnn1-c1ccc(F)cc1F (stereo unspecified) | -8.87%
43 | CNS(=O)(=O)CCn1cc(-c2ccc(OC)c(OC)c2)nn1 | 1.9%
44 | NC(=O)c1cc2c(nc1-c1ccc3c(c1)CCO3)CCC2 | -11.3%
45 | CCc1nccn1CCC(=O)N1CC[C@@H](c2sccc2C)[C@H](O)C1 | -6.04%
46 | C/C=C(\C)CN1C[C@@H](NC(=O)c2ccc(O)c(Cl)c2)C[C@H]1C(=O)NCC | 9.23%

Row | Structure (SMILES) | cytotoxicity at 10 µM
47 | Cc1cc(C(=O)NC2CCCCNC2=O)c(=O)[nH]c1C (stereo unspecified) | -3.35%
48 | CCn1cnc(NC(=O)N2CCCC(c3ccccc3)CC2)n1 (stereo unspecified) | 2.7%
49 | CN(C)CCNC(=O)c1ccc(OC2CCN(C3CCC3)CC2)c(Cl)c1 | -5.89%
50 | COc1ccc(-n2c(SCC(=O)O)nnc2-c2cn[nH]c2)cc1 | -4.59%
51 | CCc1cc(N[C@H](C(N)=O)[C@@H](C)CC)n2nccc2n1 | 2.99%
52 | CN(Cc1nc(Cc2cccc(C(F)(F)F)c2)no1)C1CCOCC1 | 6.39%
53 | OC1CCN(CCCNc2ncccn2)CC1 | 2.68%
54 | CN(C)c1nc2c(c(N3CCC(O)CC3)n1)CN(CC(C)(C)C)CC2 | 7.5%
55 | CN(C)C(=O)N1CCC(C(=O)N2CCOC(CC3CCCCC3)C2)CC1 (stereo unspecified) | 21.3%
56 | COc1cccc(CC2(C(=O)O)CCN(c3nccs3)CC2)c1 | -9.59%
57 | CCCc1cc(N2CCC(NC3CCOCC3)CC2)nc(C)n1 | 5.27%
58 | Fc1ccc(C2(CNCC(F)F)CCOC2)cc1 (stereo unspecified) | -152%
59 | CCN(CC)C(=O)C1CCCN(CC(=O)Nc2c(C)nn(CC)c2C)C1 (stereo unspecified) | 2.13%
60 | Cc1nc(N2CCCC(C)C2)nc2cc(S(C)(=O)=O)ccc12 (stereo unspecified) | -24.2%
61 | CN(CC1COCCO1)c1ncnc2cc(F)ccc12 (stereo unspecified) | 0.613%
62 | Cc1nc(CCNC(=O)C2CC(=O)N(C(C)C)C2)sc1C (stereo unspecified) | -14%
63 | Cc1cccc(N2CCN(C(=O)C3CC4(CCNCC4)CN3)CC2)n1 (stereo unspecified) | -4.27%
64 | CCNC(=O)c1cc(OC)c(OC)cc1N(C)S(C)(=O)=O | 1.56%
65 | O=C(Cc1n[nH]c(-c2cncc(Br)c2)n1)NCc1ccccn1 | -1.39%
66 | Cn1cc(-c2ccnc(NCC3CC3)n2)cn1 | -134%
67 | Cc1ccc(CN2CCN(CC3CC3)[C@@H]3CS(=O)(=O)C[C@@H]32)cc1C | 25.4%
68 | COc1ccc(C2CC(=O)Nc3c2nc2n3CCCC2)cc1OC (stereo unspecified) | -8.41%
69 | Cc1cc(C)nc(N2Cc3cnn(Cc4ccc(F)cc4)c3C2)n1 | 25.2%

Row | Structure (SMILES) | cytotoxicity at 10 µM
70 | Cc1nc(C)n(C2CCCN(C(=O)COc3cccc(C#N)c3)C2)n1 (stereo unspecified) | 1.08%
71 | Cc1cccc(-c2nc(C)nn2CC(=O)NC(C)C)c1 | 8.22%
72 | Cc1nc(CN2CCCC(NCc3csc(C(C)(C)C)n3)C2)no1 (stereo unspecified) | 0.238%
73 | c1cnn(CC2CCCN2Cc2noc(C3CC3)n2)c1 (stereo unspecified) | 1.46%
74 | CC(NC(=O)CCn1cccn1)c1ccc2c(c1)OCCO2 (stereo unspecified) | -7.79%
75 | CCn1cnnc1C1CCN(C(=O)c2cccc(OC)c2OC)CC1 | -7.96%
76 | Cc1nc2cc(O)nn2c(C)c1CCC(=O)NCCc1ccccc1 | -6.65%
77 | Cc1cc(NC(=O)CN2CCCCC2Cn2nc(C)nc2C)on1 (stereo unspecified) | -2.19%
78 | COc1cccc(CN(C)C(=O)NCc2c(C)cc(C)[nH]c2=O)c1 | -7.98%
79 | Cc1ncsc1C(=O)NC1CCN(CC(N)=O)CC1 | -3.54%
80 | Cc1cccc(OCCNC(=O)CN2CCc3cncnc3C2)c1 | -6.65%
81 | Cc1cnc2c(S(=O)(=O)N(C)C3CCS(=O)(=O)C3)cccc2c1 (stereo unspecified) | -5.44%
82 | Cc1nc(C)n(CC2CN(Cc3nc4ccccc4n3C)CCO2)n1 (stereo unspecified) | -4.68%
83 | O=C(O)c1cc(S(=O)(=O)Nc2cccc(F)c2F)cc2c1OCCO2 | -3.65%
84 | Cc1cc(C(=O)N2CCCN(Cc3nccn3C)CC2)no1 | 0.47%
85 | CCc1nc(CN(C)C2CCN(CC(=O)N3CCOCC3)C2)no1 (stereo unspecified) | -5.32%
86 | O=C(N1CCCC(n2cncn2)C1)C1(c2ccccc2F)CCCC1 (stereo unspecified) | -4.24%
87 | CC(C)c1nnc(CN2CCCC(Cn3cncn3)C2)o1 (stereo unspecified) | -3.39%
88 | Cc1cc(NC(=O)CN2CCn3c(nnc3C(C)C)C2)n(C)n1 | -5.39%
89 | Cc1nc(C2CCCN2CCCS(N)(=O)=O)no1 (stereo unspecified) | -10.3%
90 | CC(NCc1ccsc1)c1ccc2c(c1)NC(=O)CO2 (stereo unspecified) | -7.6%
91 | COC(=O)c1cc(C(=O)N2CCC(C)CC2)n(-c2ccccc2)n1 | 0.103%
92 | Cc1ccc(C(=O)NS(=O)(=O)c2cc(Cl)ccc2Cl)c(=O)[nH]1 | -5.72%

Row | Structure (SMILES) | cytotoxicity at 10 µM
93 | CCN(CC1CCOC1)C(=O)Nc1ccc(OC)nc1 (stereo unspecified) | -4.2%
94 | OC(COCc1ccccc1Cl)CN1CC(n2cccn2)C1 (stereo unspecified) | -7.7%
95 | CN1CCOC(CNCc2coc(-c3ccccc3)n2)C1 (stereo unspecified) | -5.1%
96 | Cc1cnn(CC2CCCN2C(=O)CCc2nc3ccccc3[nH]2)c1 (stereo unspecified) | -12.9%
97 | CCOc1ncccc1CNC(=O)Nc1ccc(N(C)C)nc1 | -11.8%
98 | CCc1nc(C)c(C(=O)NCCN2CCN(C(C)=O)CC2)s1 | -10.4%
99 | CCC(C)[C@H](N)c1nnc(SCC(=O)Nc2cc(C)ccc2C)o1 (stereo partly specified) | -12.7%
100 | Cc1cc(C(=O)N2CCN(C)CC2)nn1CC(=O)NCc1cccs1 | -5.83%
101 | COc1ccc(CN(Cc2cccnc2)CC2CCCO2)c(OC)c1 (stereo unspecified) | 1.13%
102 | O=C(C1CCC1)N1CCC2(CCCN2CC2CC2)CC1 | -2.45%
103 | CN1CCOCC12CCN(C(=O)C1CCC1)CC2 | 0.64%
104 | Cc1ccc2c(c1)C(NC(=O)N(C)C)CC21CCN(CC2CC2)CC1 (stereo unspecified) | 4.44%
105 | O=C(c1ccco1)N1CC[C@@H]2CN(C3CCOCC3)CCO[C@@H]2C1 | -112%
106 | CN(C)CCO[C@@H]1CC[C@H]2[C@H]1OCCN2C(=O)COc1ccccc1 | -4.84%
107 | CN(Cc1ccccn1)C1CCC[C@@H]2CN(CC3CC3)C[C@H]12 (stereo partly specified) | -113%
108 | Cc1cccc(N2CCc3ncc(CNS(C)(=O)=O)n3CC2)n1 | 8.39%
109 | CCN(C)c1ncnc2c1CCN(Cc1ccc(F)cc1)CC2 | 3.1%
110 | O=c1cc(Cn2cncn2)nc2n1CCCN(Cc1ccc(F)cc1)C2 | 4.43%
111 | O=C(NCC1CCCCC1)N1C[C@@H]2C[C@H](C(=O)N3CCOCC3)[C@H](C1)O2 | -99.4%
